Assay results published in ChEMBL document CHEMBL1275455, “Resistance and virulence of Pseudomonas aeruginosa clinical strains overproducing the MexCD-OprJ efflux pump” (2008).
Values after ≈ are worked out from the molar mass of the structure shown.

Legend:
Pseudomonas aeruginosa [1] = test: Antibacterial activity against Pseudomonas aeruginosa 1956 by twofold serial dilution method; assay type: functional
Outline: (§1)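 MIC by twofold serial dilution in Mueller-Hinton agar with adjusted Ca2+ and Mg2+, spotted with a Steers multiple inoculator at about 10^4 CFU per spot. Plates were incubated at 37°C and read visually at 18 and 24 h. Values are modal MICs of three independent determinations.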

Pseudomonas aeruginosa [2] = test: Antibacterial activity against Pseudomonas aeruginosa EryR by twofold serial dilution method; assay type: functional; outline: as §1
Pseudomonas aeruginosa [3] = test: Antibacterial activity against Pseudomonas aeruginosa FE60 by twofold serial dilution method; assay type: functional; outline: as §1
Pseudomonas aeruginosa [4] = test: microbe, parasite or virus in culture; settings: 2439
Pseudomonas aeruginosa [5] = test: Antibacterial activity against Pseudomonas aeruginosa 3308 by twofold serial dilution method; assay type: functional
Outline: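 MIC by serial twofold agar dilution in cation-adjusted Mueller-Hinton agar, about 10^4 CFU per spot applied with Steers multiple inoculator; plates at 37°C, read visually at 18 and 24 h. Modal values of three independent determinations. For pNF225 carriers, 150 μg/ml ticarcillin was added to growth cultures.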

Pseudomonas aeruginosa [6] = test: Antibacterial activity against Pseudomonas aeruginosa FK06 by twofold serial dilution method; assay type: functional; outline: as §1
Pseudomonas aeruginosa [7] = test: microbe, parasite or virus in culture; settings: 2126
Pseudomonas aeruginosa [8] = test: Antibacterial activity against Pseudomonas aeruginosa PAO1 by twofold serial dilution method; assay type: functional; outline: as §1
[9] = tested on: Pseudomonas aeruginosa PAO1; test: Activity of beta-lactamase AmpC in Pseudomonas aeruginosa PAO1 by spectrophotometry
Outline: (§2)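 Crude French press lysates tested spectrophotometrically with nitrocefin; activity in nmol nitrocefin·min−1·mg protein−1. Induced activity obtained by adding 50 μg/ml cefoxitin to MHB culture 3 h before end of incubation; uninduced without. Triplicate measurements per strain; run-to-run variation under 15%.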

Pseudomonas aeruginosa [10] = test: Activity of beta-lactamase AmpC in Pseudomonas aeruginosa 2126 by spectrophotometry; outline: as §2
Pseudomonas aeruginosa [11] = test: Activity of beta-lactamase AmpC in Pseudomonas aeruginosa 2439 by spectrophotometry; outline: as §2
Pseudomonas aeruginosa [12] = test: Activity of beta-lactamase AmpC in Pseudomonas aeruginosa 1956 by spectrophotometry; outline: as §2
Pseudomonas aeruginosa [13] = test: Activity of beta-lactamase AmpC in Pseudomonas aeruginosa 3308 by spectrophotometry; outline: as §2
Pseudomonas aeruginosa [14] = test: Activity of beta-lactamase AmpC in Pseudomonas aeruginosa EryR by spectrophotometry; outline: as §2
Pseudomonas aeruginosa [15] = test: Antibacterial activity against Pseudomonas aeruginosa FK06 harboring pNF225 carrying nfxB by twofold serial dilution method; assay type: functional
Outline: (§3)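 nfxB plasmid pNF225 was electroporated into the strains and kept by adding 150 μg/ml ticarcillin to growth media. MIC by twofold serial dilution in cation-adjusted Mueller-Hinton agar, about 10^4 CFU per spot by Steers inoculator, at 37°C. Plates were read visually at 18 and 24 h. Values are modal MICs of three independent determinations.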

Pseudomonas aeruginosa [16] = test: Antibacterial activity against Pseudomonas aeruginosa 3308 harboring pNF225 carrying nfxB by twofold serial dilution method; assay type: functional; outline: as §3
Pseudomonas aeruginosa [17] = test: Antibacterial activity against Pseudomonas aeruginosa 1956 harboring pNF225 carrying nfxB by twofold serial dilution method; assay type: functional; outline: as §3
Pseudomonas aeruginosa [18] = test: Antibacterial activity against Pseudomonas aeruginosa EryR harboring pNF225 carrying nfxB by twofold serial dilution method; assay type: functional; outline: as §3
Pseudomonas aeruginosa [19] = test: Antibacterial activity against Pseudomonas aeruginosa 2126 harboring pNF225 carrying nfxB by twofold serial dilution method; assay type: functional; outline: as §3
Pseudomonas aeruginosa [20] = test: Antibacterial activity against Pseudomonas aeruginosa 2439 harboring pNF225 carrying nfxB by twofold serial dilution method; assay type: functional; outline: as §3

Row | Compound | MIC (Pseudomonas aeruginosa [1]) [µg/mL] | MIC (Pseudomonas aeruginosa [2]) [µg/mL] | MIC (Pseudomonas aeruginosa [3]) [µg/mL] | MIC (Pseudomonas aeruginosa [4]) [µg/mL] | MIC (Pseudomonas aeruginosa [5]) [µg/mL] | MIC (Pseudomonas aeruginosa [6]) [µg/mL] | MIC (Pseudomonas aeruginosa [7]) [µg/mL] | MIC (Pseudomonas aeruginosa [8]) [µg/mL] | Activity [9] [nmol/min/mg] | Activity (Pseudomonas aeruginosa [10]) [nmol/min/mg] | Activity (Pseudomonas aeruginosa [11]) [nmol/min/mg] | Activity (Pseudomonas aeruginosa [12]) [nmol/min/mg] | Activity (Pseudomonas aeruginosa [13]) [nmol/min/mg] | Activity (Pseudomonas aeruginosa [14]) [nmol/min/mg] | MIC (Pseudomonas aeruginosa [15]) [µg/mL] | MIC (Pseudomonas aeruginosa [16]) [µg/mL] | MIC (Pseudomonas aeruginosa [17]) [µg/mL] | MIC (Pseudomonas aeruginosa [18]) [µg/mL] | MIC (Pseudomonas aeruginosa [19]) [µg/mL] | MIC (Pseudomonas aeruginosa [20]) [µg/mL]
1 | CO/N=C(\C(=O)N[C@@H]1C(=O)N2C(C(=O)[O-])=C(C[N+]3(C)CCCC3)CS[C@H]12)c1csc(N)n1 | 2 (≈ 4.16 µM) | 8 (≈ 16.6 µM) | 2 (≈ 4.16 µM) | 8 (≈ 16.6 µM) | 4 (≈ 8.32 µM) | 8 (≈ 16.6 µM) | 8 (≈ 16.6 µM) | 2 (≈ 4.16 µM) |  |  |  |  |  |  |  |  |  |  |  | 
2 | O=C(Cc1cccs1)N[C@@H]1C(=O)N2C(C(=O)O)=C(/C=C/c3ccc([N+](=O)[O-])cc3[N+](=O)[O-])CS[C@H]12 |  |  |  |  |  |  |  |  | 1820 | 5140 | 2680 | 4550 | 2670 | 3110 |  |  |  |  |  | 
3 | NCC[C@H](O)C(=O)N[C@@H]1C[C@H](N)[C@@H](O[C@H]2O[C@H](CN)[C@@H](O)[C@H](O)[C@H]2O)[C@H](O)[C@H]1O[C@H]1O[C@H](CO)[C@@H](O)[C@H](N)[C@H]1O [AMIKACIN] | 1 (≈ 1.71 µM) | 2 (≈ 3.42 µM) | 1 (≈ 1.71 µM) | 1 (≈ 1.71 µM) | 0.5 (≈ 0.854 µM) | 1 (≈ 1.71 µM) | 1 (≈ 1.71 µM) | 4 (≈ 6.83 µM) |  |  |  |  |  |  | 1 (≈ 1.71 µM) | 1 (≈ 1.71 µM) | 2 (≈ 3.42 µM) | 8 (≈ 13.7 µM) | 2 (≈ 3.42 µM) | 2 (≈ 3.42 µM)
4 | C[C@H]1[C@H](NC(=O)/C(=N\OC(C)(C)C(=O)O)c2csc(N)n2)C(=O)N1S(=O)(=O)O [AZTREONAM] | 1 (≈ 2.3 µM) | 1 (≈ 2.3 µM) | 4 (≈ 9.19 µM) | 1 (≈ 2.3 µM) | 1 (≈ 2.3 µM) | 1 (≈ 2.3 µM) | 1 (≈ 2.3 µM) |  |  |  |  |  |  |  | 4 (≈ 9.19 µM) | 4 (≈ 9.19 µM) |  |  |  | 
5 | O=C(N[C@H](CO)[C@H](O)c1ccc([N+](=O)[O-])cc1)C(Cl)Cl [CHLORAMPHENICOL] | 128 (≈ 396 µM) | 128 (≈ 396 µM) | 64 (≈ 198 µM) | 128 (≈ 396 µM) | 128 (≈ 396 µM) | 128 (≈ 396 µM) | 128 (≈ 396 µM) | 64 (≈ 198 µM) |  |  |  |  |  |  | 64 (≈ 198 µM) | 64 (≈ 198 µM) | 64 (≈ 198 µM) | 32 (≈ 99 µM) | 32 (≈ 99 µM) | 64 (≈ 198 µM)
6 | O=C(O)c1cn(C2CC2)c2cc(N3CCNCC3)c(F)cc2c1=O [CIPROFLOXACIN] | 1 (≈ 3.02 µM) |  | 0.12 (≈ 0.362 µM) |  |  |  |  |  |  |  |  |  |  |  |  | 0.12 (≈ 0.362 µM) |  |  |  | 
7 | C[C@@H](O)[C@H]1C(=O)N2C(C(=O)O)=C(SCCNC=N)C[C@H]12 [IMIPENEM ANHYDROUS] | 2 (≈ 6.68 µM) | 0.5 (≈ 1.67 µM) | 2 (≈ 6.68 µM) | 0.5 (≈ 1.67 µM) | 0.12 (≈ 0.401 µM) | 0.5 (≈ 1.67 µM) | 0.5 (≈ 1.67 µM) | 2 (≈ 6.68 µM) |  |  |  |  |  |  | 2 (≈ 6.68 µM) | 2 (≈ 6.68 µM) | 4 (≈ 13.4 µM) | 2 (≈ 6.68 µM) | 1 (≈ 3.34 µM) | 2 (≈ 6.68 µM)
8 | CC1(C)S[C@@H]2[C@H](NC(=O)[C@H](C(=O)O)c3ccsc3)C(=O)N2[C@H]1C(=O)O [TICARCILLIN] | 8 (≈ 20.8 µM) | 2 (≈ 5.2 µM) | 16 (≈ 41.6 µM) | 4 (≈ 10.4 µM) | 2 (≈ 5.2 µM) | 4 (≈ 10.4 µM) | 4 (≈ 10.4 µM) | 16 (≈ 41.6 µM) |  |  |  |  |  |  |  |  |  |  |  | 
9 | NC[C@H]1O[C@H](O[C@H]2[C@H](O)[C@@H](O[C@H]3O[C@H](CO)[C@@H](O)[C@H](N)[C@H]3O)[C@H](N)C[C@@H]2N)[C@H](N)C[C@@H]1O [TOBRAMYCIN] | 0.25 (≈ 0.535 µM) | 0.25 (≈ 0.535 µM) | 0.25 (≈ 0.535 µM) | 0.25 (≈ 0.535 µM) | 0.12 (≈ 0.257 µM) | 0.25 (≈ 0.535 µM) | 0.25 (≈ 0.535 µM) | 0.5 (≈ 1.07 µM) |  |  |  |  |  |  | 0.25 (≈ 0.535 µM) | 0.25 (≈ 0.535 µM) | 0.5 (≈ 1.07 µM) | 1 (≈ 2.14 µM) | 0.5 (≈ 1.07 µM) | 0.5 (≈ 1.07 µM)
10 | GENTAMICIN | 1 | 1 | 0.25 |  | 0.25 |  |  | 2 |  |  |  |  |  |  |  | 1 | 2 | 2 | 2 | 2
